According to ChEMBL document CHEMBL1123382, “Potential tumor- or organ-imaging agents. 27. Polyiodinated 1,3-disubstituted and 1,2,3-trisubstituted triacylglycerols” (J Med Chem, 1986):
Several values for one entry are separate records, joined by “and”; a condition that tells them apart may be missing. Equal values may be shown once.

Columns and labels:
Rattus norvegicus [1] = experiment: Biodistribution in Rat lung after 30 minutes of iv administration; format: ADME, organism-based; settings: in vivo, 0.5 h
In short: (§1)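 125I-labeled compound solubilized in normal saline with Tween-20 and given iv to rats, about 5-30 μCi (9-83 μg) per animal. Three to five rats per time point. Rats killed by exsanguination under ether anesthesia at 5 min, 30 min or 24 h. Organs minced, blotted free of blood and counted for radioiodine. Lines with "per g" are % administered dose per gram ± SEM.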

Rattus norvegicus [2] = experiment: Biodistribution in Rat liver after 5 minutes of iv administration; format: ADME, organism-based; settings: in vivo; in short: as §1
Rattus norvegicus [3] = experiment: Biodistribution in Rat lung after 24 hours of iv administration; format: ADME, organism-based; settings: in vivo; in short: as §1
Rattus norvegicus [4] = experiment: Biodistribution in Rat lung after 5 minutes of iv administration; format: ADME, organism-based; settings: in vivo; in short: as §1
Rattus norvegicus [5] = experiment: Biodistribution in Rat blood after 24 hours of iv administration; format: ADME, organism-based; settings: in vivo; in short: as §1
Rattus norvegicus [6] = experiment: Biodistribution in Rat blood after 30 minutes of iv administration; format: ADME, organism-based; settings: in vivo, 0.5 h; in short: as §1
Rattus norvegicus [7] = experiment: Biodistribution in Rat blood after 5 minutes of iv administration; format: ADME, organism-based; settings: in vivo; in short: as §1
Rattus norvegicus [8] = experiment: Biodistribution in Rat heart after 24 hours of iv administration; format: ADME, organism-based; settings: in vivo; in short: as §1
Rattus norvegicus [9] = experiment: Biodistribution in Rat heart after 30 minutes of iv administration; format: ADME, organism-based; settings: in vivo, 0.5 h; in short: as §1
Rattus norvegicus [10] = experiment: Biodistribution in Rat heart after 5 minutes of iv administration; format: ADME, organism-based; settings: in vivo; in short: as §1
Rattus norvegicus [11] = experiment: Biodistribution in Rat liver after 24 hours of iv administration; format: ADME, organism-based; settings: in vivo; in short: as §1
Rattus norvegicus [12] = experiment: (§2) Biodistribution in Rat liver after 30 minutes of iv administration; format: ADME, organism-based; settings: in vivo, 0.5 h; in short: as §1
Rattus norvegicus [13] = experiment: as §2; format: ADME, organism-based; settings: in vivo, 0.5 h; in short: as §1; remark: listed apart in the source
Rattus norvegicus [14] = experiment: Compound was evaluated for the lipid soluble radioactivity extracted from rat plasma at 24 hr after intravenous administration.; format: functional
In short: (§3)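 Liver and plasma taken 0.5 or 24 h after iv dosing of 125I-labeled compound in rats (n = 3-5). Extracted by a modified Folch procedure; value is % lipid (CHCl3/MeOH)-extractable radioactivity ± SEM. Extracts run on TLC in hexane/ethyl acetate 5:2 against unlabeled standard, then 1-cm strips counted to give % parent compound.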

Rattus norvegicus [15] = experiment: Compound was evaluated for the lipid soluble radioactivity extracted from rat liver at 0.5 hr after intravenous administration.; format: functional; in short: as §3
Rattus norvegicus [16] = experiment: Compound was evaluated for the lipid soluble radioactivity extracted from rat liver at 24 hr after intravenous administration.; format: functional; in short: as §3
Rattus norvegicus [17] = experiment: Compound was evaluated for the lipid soluble radioactivity extracted from rat plasma at 0.5 hr after intravenous administration.; format: functional; in short: as §3
Rattus norvegicus [18] = experiment: Liver radioactivity after iv administration of compound (24 h) in rats; format: functional, organism-based
In short: (§4)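 Rats (3-5 per time point) dosed iv with about 5-30 μCi (9-83 μg) of 125I-labeled compound in saline containing Tween-20. Killed by exsanguination under ether at 5 min, 30 min or 24 h. Liver removed, minced, blotted and counted. Values are % administered dose per organ, based on each animal's actual liver weight, ± SEM.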

Rattus norvegicus [19] = experiment: Liver radioactivity after iv administration of compound (30 min) in rats; format: functional, organism-based; in short: as §4
Rattus norvegicus [20] = experiment: Liver radioactivity after iv administration of compound (5 min) in rats; format: functional, organism-based; in short: as §4
Rattus norvegicus [21] = experiment: Compound (125I labeled) was evaluated for the total radioactivity in albumin 5 min after intravenous administration.; format: functional; set-up: concentration or dose not given beside the values
In short: (§5)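 Rat plasma taken 5 or 30 min after iv dosing of 125I-labeled compound (saline/Tween-20) and run on polyacrylamide gel electrophoresis. Gels sectioned and each section gamma-counted. Radioactivity in each band (stacking gel, lipoproteins, albumin, below-albumin) is given as % of total radioactivity applied to the gel.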

Rattus norvegicus [22] = experiment: Evaluated for the total radioactivity in below albumin at 30 min after intravenous administration.; format: functional; in short: as §5
Rattus norvegicus [23] = experiment: Compound (125I labeled) was evaluated for the total radioactivity in high-density lipoprotein 5 min after intravenous administration.; format: functional; in short: as §5
Rattus norvegicus [24] = experiment: Compound (125I labeled) was evaluated for the total radioactivity in high-density lipoprotein, at 30 min after intravenous administration.; format: functional; in short: as §5
Rattus norvegicus [25] = experiment: Compound (125I labeled) was evaluated for the total radioactivity in low-density lipoprotein 5 min after intravenous administration.; format: functional; set-up: concentration or dose not given beside the values; in short: as §5
Rattus norvegicus [26] = experiment: Compound (125I labeled) was evaluated for the total radioactivity in low-density lipoprotein, at 30 min after intravenous administration.; format: functional; in short: as §5
Rattus norvegicus [27] = experiment: Compound (125I labeled) was evaluated for the total radioactivity in stacking gel 5 min after intravenous administration.; format: functional; in short: as §5
Rattus norvegicus [28] = experiment: Compound (125I labeled) was evaluated for the total radioactivity in stacking gel at 30 min after intravenous administration.; format: functional; in short: as §5
Rattus norvegicus [29] = experiment: Compound (125I labeled) was evaluated for the total radioactivity in albumin at 30 min after intravenous administration.; format: functional; set-up: concentration or dose not given beside the values; in short: as §5

| Biodistribution (Rattus norvegicus [1]) | Biodistribution (Rattus norvegicus [2]) | Biodistribution (Rattus norvegicus [3]) | Biodistribution (Rattus norvegicus [4]) | Biodistribution (Rattus norvegicus [5]) | Biodistribution (Rattus norvegicus [6]) | Biodistribution (Rattus norvegicus [7]) | Biodistribution (Rattus norvegicus [8]) | Biodistribution (Rattus norvegicus [9]) | Biodistribution (Rattus norvegicus [10]) | Biodistribution (Rattus norvegicus [12]) | Biodistribution (Rattus norvegicus [13]) | Structure (SMILES) | Extracted (Rattus norvegicus [15]) | Parent compound (Rattus norvegicus [15]) | Parent compound (Rattus norvegicus [17]) | Radioactivity (Rattus norvegicus [19]) | Radioactivity (Rattus norvegicus [20]) | Total radioactivity (Rattus norvegicus [21]) | Total radioactivity (Rattus norvegicus [23]) | Total radioactivity (Rattus norvegicus [24]) | also measured |
| --- | --- | --- | --- | --- | --- | --- | --- | --- | --- | --- | --- | --- | --- | --- | --- | --- | --- | --- | --- | --- | --- |
| 0.73% | 0.64% and 5.84% | 0.12% | 1.38% | 0.1% | 1.49% | 2.74% | 0.12% | 1.06% | 1.43% | 4.24% | 4.24% | CCCCCCCCCCCCCCCC(=O)OC(COC(=O)CCCCCCCCCCCc1c(I)cc(I)c(N)c1I)COC(=O)CCCCCCCCCCCc1c(I)cc(I)c(N)c1I | 64.2% | 28.1% | 11.3% | 30.7 | 43.4 | 14.8% | 12% | 25.7% | Biodistribution (Rattus norvegicus [11]): 0.14% and 1.06%; Extracted (Rattus norvegicus [14]): 52%; Parent compound (Rattus norvegicus [14]): 25.3%; Extracted (Rattus norvegicus [16]): 81.7%; Parent compound (Rattus norvegicus [16]): 44.9%; Extracted (Rattus norvegicus [17]): 64.6%; Radioactivity (Rattus norvegicus [18]): 7.73; Total radioactivity (Rattus norvegicus [22]): 3.4% and 3.1%; Total radioactivity (Rattus norvegicus [25]): 8.2%; Total radioactivity (Rattus norvegicus [26]): 12.1%; Total radioactivity (Rattus norvegicus [27]): 61.6%; Total radioactivity (Rattus norvegicus [28]): 8.6%; Total radioactivity (Rattus norvegicus [29]): 50.7% |
| 6.63% | 0.44% and 8.02% | 2.64% | 6.69% | 0.05% | 1.71% | 2.15% | 0.19% | 0.82% | 1.93% | 10.4% | 10.38% | Nc1c(I)cc(I)c(CCC(=O)OCC(COC(=O)CCc2c(I)cc(I)c(N)c2I)OC(=O)CCc2c(I)cc(I)c(N)c2I)c1I | 94.8% | 97.3% | 94.5% | 75.5 | 60.5 | 10.5% | 38.4% | 34.5% | Extracted (Rattus norvegicus [14]): 83.3%; Parent compound (Rattus norvegicus [14]): 68.2%; Extracted (Rattus norvegicus [16]): 91.1%; Parent compound (Rattus norvegicus [16]): 96.5%; Extracted (Rattus norvegicus [17]): 89%; Radioactivity (Rattus norvegicus [18]): 86.2; Total radioactivity (Rattus norvegicus [22]): 3.2% and 4.1%; Total radioactivity (Rattus norvegicus [25]): 29.6%; Total radioactivity (Rattus norvegicus [26]): 27.6%; Total radioactivity (Rattus norvegicus [27]): 18.3%; Total radioactivity (Rattus norvegicus [28]): 20.2%; Total radioactivity (Rattus norvegicus [29]): 13.8% |
| 0.94% | 0.52% and 6.68% | 0.07% | 1.08% | 0.06% | 2.1% | 4.14% | 0.03% | 0.92% | 0.74% | 5.28% | 5.28% | Nc1c(I)cc(I)c(CCCCCCCCCCCCCCCCC(=O)OCC(COC(=O)CCCCCCCCCCCCCCCCc2c(I)cc(I)c(N)c2I)OC(=O)CCCCCCCCCCCCCCCCc2c(I)cc(I)c(N)c2I)c1I | 50.7% | 15.1% | 29.2% | 38.8 | 54.4 | 20.3% | 32.7% | 28.1% | Biodistribution (Rattus norvegicus [11]): 0.14% and 0.44%; Extracted (Rattus norvegicus [14]): 54.2%; Parent compound (Rattus norvegicus [14]): 20.2%; Extracted (Rattus norvegicus [16]): 73.4%; Parent compound (Rattus norvegicus [16]): 9.5%; Extracted (Rattus norvegicus [17]): 70.1%; Radioactivity (Rattus norvegicus [18]): 3; Total radioactivity (Rattus norvegicus [22]): 7.1% and 6.8%; Total radioactivity (Rattus norvegicus [25]): 32.2%; Total radioactivity (Rattus norvegicus [26]): 15.1%; Total radioactivity (Rattus norvegicus [27]): 6.4%; Total radioactivity (Rattus norvegicus [28]): 3.8%; Total radioactivity (Rattus norvegicus [29]): 46.2% |
| 0.67% | 0.6% and 6.94% | 0.09% | 1.13% | 0.07% | 0.91% | 1.46% | 0.05% | 0.65% | 2.67% | 5.24% | 5.24% | Nc1c(I)cc(I)c(CCCCCCCCCCCC(=O)OCC(COC(=O)CCCCCCCCCCCc2c(I)cc(I)c(N)c2I)OC(=O)CCCCCCCCCCCc2c(I)cc(I)c(N)c2I)c1I | 76.5% | 68.8% | 24.1% | 45.7 | 53.8 | 30.2% | 27.2% | 33.6% | Biodistribution (Rattus norvegicus [11]): 0.1% and 0.71%; Total radioactivity (Rattus norvegicus [22]): 5.5% and 12.6%; Total radioactivity (Rattus norvegicus [25]): 12.7%; Total radioactivity (Rattus norvegicus [26]): 6.2%; Total radioactivity (Rattus norvegicus [27]): 24.4%; Total radioactivity (Rattus norvegicus [28]): 5.8%; Total radioactivity (Rattus norvegicus [29]): 40.6% |
| 1.03% | 0.67% and 4.76% | 0.08% | 1.45% | 0.07% | 1.97% | 4.78% | 0.03% | 0.87% | 0.87% | 4.2% | 4.2% | CCCCCCCCCCCCCCCC(=O)OC(COC(=O)CCCCCCCCCCCCCCCCc1c(I)cc(I)c(N)c1I)COC(=O)CCCCCCCCCCCCCCCCc1c(I)cc(I)c(N)c1I | 42.3% | 25.3% | 28.8% | 32.7 | 33.8 | 26.2% | 34.4% | 24.8% | Biodistribution (Rattus norvegicus [11]): 0.13% and 0.37%; Extracted (Rattus norvegicus [14]): 44.1%; Parent compound (Rattus norvegicus [14]): 18%; Extracted (Rattus norvegicus [16]): 63.5%; Parent compound (Rattus norvegicus [16]): 17.3%; Extracted (Rattus norvegicus [17]): 70.9%; Radioactivity (Rattus norvegicus [18]): 2.59; Total radioactivity (Rattus norvegicus [25]): 32.9%; Total radioactivity (Rattus norvegicus [26]): 14.2%; Total radioactivity (Rattus norvegicus [27]): 2.5%; Total radioactivity (Rattus norvegicus [28]): 9.7%; Total radioactivity (Rattus norvegicus [29]): 37.1% |
